This is an account of results in ChEMBL document CHEMBL1138272, “Synthesis, characterization, and receptor interaction profiles of enantiomeric bile acids” (J Med Chem, 2007).

The test system of data set [1] is Huh-7. Briefly: Activation of BSEP gene expression in human Huh7 cells at 20 uM after 18 hrs by RT-PCR. Format: functional, cell-based. The method, boiled down: (§1)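 Huh7 cells seeded 2 × 10^5/well in high-glucose DMEM/10% FBS; next day ligands added in low-glucose DMEM with 5% charcoal-stripped FBS, 18 h. RNA harvested, SYBR green real-time QPCR, ΔΔCt normalized to cyclophilin, fold vs vehicle; N = 3, mean ± SD.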

For data set [2], the system named is Huh-7. Briefly: Activation of SHP gene expression in human Huh7 cells at 20 uM after 18 hrs by RT-PCR. Format: functional, cell-based. The method in brief: as §1
Data set [3] addresses T1, Nuclear receptor subfamily 1 group I member 2 (Homo sapiens, UniProt O75469).
T1 sequence (O75469 whole entry): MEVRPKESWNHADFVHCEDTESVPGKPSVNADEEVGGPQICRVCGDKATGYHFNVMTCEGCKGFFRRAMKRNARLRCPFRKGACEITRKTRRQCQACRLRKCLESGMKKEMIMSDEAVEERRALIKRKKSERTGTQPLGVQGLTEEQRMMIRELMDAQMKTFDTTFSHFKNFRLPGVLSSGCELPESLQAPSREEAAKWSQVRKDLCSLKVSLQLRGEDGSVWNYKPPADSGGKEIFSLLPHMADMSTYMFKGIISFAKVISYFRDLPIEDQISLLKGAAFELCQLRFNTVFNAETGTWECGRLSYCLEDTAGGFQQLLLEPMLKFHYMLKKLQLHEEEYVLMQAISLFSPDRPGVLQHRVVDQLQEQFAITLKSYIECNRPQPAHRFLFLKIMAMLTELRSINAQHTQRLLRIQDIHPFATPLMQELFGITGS
Briefly: Activation of human PXR expressed in HEK293 cells at 20 uM by GAL4 activation assay relative to control. Format: cell-based. The note with it: hek293, 20 µM. The method in brief: (§2)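 HEK293 cells in DMEM/10% super-stripped FBS, 4.0 × 10^4/well, calcium-phosphate transfected with UAS-luciferase (50 ng), GAL4-hFXR or GAL4-hPXR LBD fusion (15 ng), β-galactosidase (10 ng); ligands (5, 20, 50 µM) added 6-8 h later in delipidated medium, harvested 14-16 h later. Luciferase normalized to β-gal, fold over ethanol vehicle; triplicates.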

Data set [4] has as its system Caco-2. Briefly: Activation of IBABP gene expression in human Caco-2 cells at 25 uM after 6 days by RT-PCR. In kind it is functional, cell-based. The method in brief: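 Caco-2 cells grown in high-glucose DMEM/15% heat-inactivated FBS, medium changed every 3 days; 23 days post-confluence treated with ligands in DMEM with 15% charcoal-stripped FBS for 6 days. SYBR green real-time QPCR, ΔΔCt normalized to cyclophilin, fold vs vehicle; N = 2.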

The target in data set [5] is T2, Bile acid receptor (Homo sapiens) (UniProt Q96RI1).
T2 sequence (whole entry): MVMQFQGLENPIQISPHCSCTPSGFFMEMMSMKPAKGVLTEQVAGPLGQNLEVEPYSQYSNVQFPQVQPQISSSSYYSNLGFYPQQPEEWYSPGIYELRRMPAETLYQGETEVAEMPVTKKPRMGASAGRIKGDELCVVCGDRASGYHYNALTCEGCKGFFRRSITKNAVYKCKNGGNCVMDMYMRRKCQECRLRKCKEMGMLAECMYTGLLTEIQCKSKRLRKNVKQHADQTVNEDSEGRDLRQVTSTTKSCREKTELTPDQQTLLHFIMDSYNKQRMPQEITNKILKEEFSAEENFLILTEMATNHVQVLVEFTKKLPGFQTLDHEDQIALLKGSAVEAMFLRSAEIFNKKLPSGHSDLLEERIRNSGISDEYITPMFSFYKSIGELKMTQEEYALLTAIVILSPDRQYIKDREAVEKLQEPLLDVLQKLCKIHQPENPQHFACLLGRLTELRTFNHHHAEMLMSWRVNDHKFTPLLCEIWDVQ
Briefly: Activation of human FXR expressed in HEK293 cells by GAL4 activation assay. Format: cell-based. The method in brief: as §2

Data set [6] deals with T1, Nuclear receptor subfamily 1 group I member 2. Briefly: Activation of human PXR expressed in HEK293 cells at 50 uM by GAL4 activation assay relative to control. Format: cell-based. To be noted: hek293, 50 µM. The method in brief:
as §2

For data set [7], the system named is HepG2. Briefly: Activation of SHP gene expression in human HepG2 cells at 10 uM after 18 hrs by RT-PCR. In kind it is functional, cell-based. The method, boiled down: (§3)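 HepG2 cells seeded 3 × 10^5/well in M199 with 10% FBS and 25 mM HEPES; after 24 h, medium replaced with ligand-containing medium, 18 h. Total RNA isolated; real-time QPCR with SYBR green (12.5 ng cDNA, 150 nM primers); ΔΔCt method normalized to cyclophilin, fold change vs vehicle-treated cells; N = 3, mean ± SD.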

Data set [8] concerns the target T3, G-protein coupled bile acid receptor 1 (Homo sapiens) (UniProt Q8TDU6).
T3 sequence (whole entry): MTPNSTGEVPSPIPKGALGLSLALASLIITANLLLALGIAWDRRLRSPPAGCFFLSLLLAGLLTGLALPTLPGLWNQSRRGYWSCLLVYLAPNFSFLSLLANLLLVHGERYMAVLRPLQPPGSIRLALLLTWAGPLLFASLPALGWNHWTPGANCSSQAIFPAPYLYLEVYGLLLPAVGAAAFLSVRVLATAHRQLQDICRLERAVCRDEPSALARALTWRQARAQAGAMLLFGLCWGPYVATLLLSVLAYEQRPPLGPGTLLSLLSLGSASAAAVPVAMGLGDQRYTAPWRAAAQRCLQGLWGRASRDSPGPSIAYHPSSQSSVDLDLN
Briefly: Activation of TGR5 expressed in HEK293 cells assessed as elevation of cAMP production at 100 uM relative to control. In kind it is functional, cell-based. The method in brief:
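HEK293 seeded 0.5 × 10^6 cells/well and transfected 24 h later with TGR5 vector or empty vector. After 2 days, cells were exposed 30 min at 37 °C in fresh medium with 0.2 mM IBMX. Intracellular cAMP was measured by kit after lysis and expressed over vehicle; N = 2.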

The test system of data set [9] is HepG2. Briefly: Decrease in CYP7A1 gene expression in human HepG2 cells at 1 uM after 18 hrs by RT-PCR. Format: functional, cell-based. The method in brief:
(§4)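 HepG2 seeded 3 × 10^5 cells/well in M199 with 10% FBS, penicillin/streptomycin and 25 mM HEPES. After 24 h, medium was replaced with ligand-containing medium for 18 h. Total RNA was isolated and analysed by SYBR green real-time QPCR (12.5 ng cDNA, 150 nM primers). Values were derived by ΔΔCt against cyclophilin, as fold over vehicle; N = 3.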

For data set [10], the system named is Huh-7. Briefly: Activation of BSEP gene expression in human Huh7 cells at 1 uM after 18 hrs by RT-PCR. In kind it is functional, cell-based. The method in brief:
(§5)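 Huh7 seeded 2 × 10^5 cells/well in high-glucose DMEM with 10% FBS. Next day, ligands were added in low-glucose DMEM with 5% charcoal-stripped FBS for 18 h. RNA was read by SYBR green real-time QPCR, ΔΔCt normalised to cyclophilin, and expressed as fold over vehicle; N = 3.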

Data set [11] has as its system HepG2. Briefly: Activation of BSEP gene expression in human HepG2 cells at 1 uM after 18 hrs by RT-PCR. Format: functional, cell-based. The method in brief:
as §4

Data set [12] concerns Huh-7. Briefly: Activation of SHP gene expression in human Huh7 cells at 1 uM after 18 hrs by RT-PCR. Format: functional, cell-based. The method in brief: as §5
For data set [13], the system named is Caco-2. Briefly: Activation of IBABP gene expression in human Caco-2 cells at 1 uM after 6 days by RT-PCR. Format: functional, cell-based. The method in brief: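 Caco-2 grown in high-glucose DMEM with 15% heat-inactivated FBS, medium changed every 3 days. Treated 23 days postconfluence for 6 days in medium with 15% charcoal-stripped heat-inactivated FBS. RNA was read by SYBR green real-time QPCR, ΔΔCt normalised to cyclophilin, and expressed relative to vehicle; N = 2.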

Data set [14] has as its system HepG2. Briefly: Decrease in CYP7A1 gene expression in human HepG2 cells at 25 uM after 18 hrs by RT-PCR. Format: functional, cell-based. The method, boiled down:
as §3

Data set [15] relates to HepG2. Briefly: Activation of SHP gene expression in human HepG2 cells at 25 uM after 18 hrs by RT-PCR. In kind it is functional, cell-based. The method in brief: as §3
Data set [16] deals with HepG2. Briefly: Activation of BSEP gene expression in human HepG2 cells at 25 uM after 18 hrs by RT-PCR. In kind it is functional, cell-based. The method, boiled down: as §3
Data set [17] concerns the target T2, Bile acid receptor (Homo sapiens). Briefly: Activation of human FXR at 50 uM by FXRE TK-luciferase reporter gene assay relative to control. The method, boiled down: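 HEK293 cells calcium-phosphate cotransfected with full-length hFXR and hRXRα (15 ng each) plus FXREx3-TK-luc reporter (three copies of mouse IBABP IR-1) and β-galactosidase; bile acids 50 µM added in delipidated medium 6-8 h later, harvested 14-16 h later; luciferase normalized to β-gal; N = 3.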

Active and inactive are the calls of the source. The rule behind the calls is not given here.

In the case of `C[C@@H](CCC(=O)O)[C@@H]1CC[C@H]2[C@@H]3CC[C@H]4C[C@@H](O)CC[C@@]4(C)[C@H]3CC[C@]21C`, the outcome in the data set with Huh-7 [1], in the data set with Huh-7 [2] and in the data set on HepG2 [7] was Active. For the same molecule, the Activity entry in data set [3] is “Active”; in data set [5], “Dose-dependent effect”; in data set [6], “Active”. Besides, in the data set with Caco-2 [4], the outcome was inactive.

Regarding `C=C[C@@]1(C)CC(=O)[C@]2(O)[C@@]3(C)[C@@H](O)CCC(C)(C)[C@@H]3[C@H](O)[C@H](OC(C)=O)[C@@]2(C)O1`, in data set [8], the Fold change was found to be 16.5.

As for `CC(C)c1onc(-c2c(Cl)cccc2Cl)c1COc1ccc(/C=C/c2cccc(C(=O)O)c2)c(Cl)c1`, the result in the data set with HepG2 [9], in the data set with Huh-7 [10], with HepG2 [11], in the data set with Huh-7 [12] and with Caco-2 [13] was Active.

As for `C[C@H](CCC(=O)O)[C@H]1CC[C@H]2[C@@H]3[C@@H](O)C[C@@H]4C[C@H](O)CC[C@]4(C)[C@H]3CC[C@]12C`, the result in the data set with HepG2 [14] was Active. The result in the data set on Caco-2 [4] was inactive.

As to `C[C@H](CCC(=O)O)[C@H]1CC[C@H]2[C@@H]3[C@H](O)C[C@@H]4C[C@H](O)CC[C@]4(C)[C@H]3CC[C@]12C` [CHENODIOL], the result with Huh-7 [1], in the data set on Huh-7 [2], with HepG2 [14], with Caco-2 [4], with HepG2 [15] and with HepG2 [16] was Active. Also, the outcome in data set [3] and in data set [6] was Active.

Consider `C[C@H](CCC(=O)O)[C@H]1CC[C@H]2[C@@H]3CC[C@@H]4C[C@H](O)CC[C@]4(C)[C@H]3CC[C@]12C` [LITHOCHOLIC ACID], for which the outcome (in the data set with Huh-7 [1]; with Huh-7 [2]; in [17]) was Active. Besides, the results for the Activity result in data set [3], in data set [5] and in [6] were “Active”, “Dose-dependent effect” and “Active”, respectively. In addition, the outcome in the data set on Caco-2 [4] was inactive.
